Assay results of several laboratories.
Compare with care: the assays were run in different laboratories.
Target: Phosphatidylinositol 4,5-bisphosphate 3-kinase catalytic subunit gamma isoform (PIK3CG, Homo sapiens, UniProt P48736)

The remaining binding of `CCc1ccccc1C(=O)Nc1n[nH]c2c(C)c(F)c(C3C(C#N)=C(C)N(C)C(C)=C3C#N)cc12` is reported as 100% (cell-free assay, competition with immobilised ligand; 1 µM).
`Cc1cnc(NC2CCOCC2)nc1-n1cnc(C(=O)NC(CN)c2cc(F)cc(Cl)c2)c1` (stereo not drawn) gave a remaining activity of 100% (enzyme activity, inhibitor, radiometric; 1 µM).
`Cc1cc(NC(=O)c2cccc3cc(-c4cccc5[nH]nc(N)c45)ccc23)ccc1F` has an activity vs control of 97% (enzyme activity, inhibitor; 0.1 µM).
For `O=C(CSc1nc2nccnc2c(=O)n1CCc1ccccc1)Nc1ccccc1`, the inhibition was under 20% (enzyme activity, inhibitor; 10 µM).
With `Nc1ncnc2occ(-c3ccc(NC(=O)Nc4cc(C(F)(F)F)ccc4F)cc3)c12` the remaining signal was 54% (cell-free assay, inhibitor; 20 µM).
The remaining binding of `CS(=O)(=O)c1cc(C2(NC(=O)c3cncc4c3cnn4-c3ccc(F)cc3)CC2)ccn1` is reported as 82% (cell-free assay, competition with immobilised ligand; 1 µM).
`CCCS(=O)(=O)Nc1ccc(F)c(C(=O)c2c[nH]c3ncc(-c4ccc(Cl)cc4)cc23)c1F` has an inhibition of under 10% (enzyme activity, inhibitor; 1 µM).
The inhibition of `O=C(CSc1nc2nccnc2c(=O)n1CCc1ccccc1)Nc1nccs1` is reported as 9% (enzyme activity, inhibitor; 10 µM).
`Cc1c(NC(=O)c2cc(C(N)=O)nc3cc(F)ccc23)c(C(F)(F)F)nn1Cc1ccc(C#N)cc1` gave a remaining binding of 80% (cell-free assay, competition with immobilised ligand; 1 µM).
`C=CC(=O)Nc1cc(Nc2nccc(Nc3cc(Cl)c(F)cc3C(C)(C)O)n2)c(OC)cc1N1CC[C@@H](N(C)C)C1` gave an inhibition of 11% (enzyme activity, inhibitor; 1 µM).
With `Cc1cc(-n2nc(Cc3cc(F)cc(C(F)(F)F)c3)nc2C)ccc1C(N)=O` the remaining binding was 79% (cell-free assay, competition with immobilised ligand; 1 µM).
`COc1cc(-c2cc(-c3ccc(N4CCNCC4)cc3)cnc2C)cc(OC)c1OC` has an inhibition of 11% (enzyme activity, inhibitor; 1 µM).
